The source made the active and inactive calls. The calls are words filed in the database; no cut-off is given here.
Legend:
[1] = test system: Escherichia coli; assay: Antibacterial activity against Escherichia coli at 1 mmol after 48 hrs by disk diffusion assay; format: functional
In short: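 Disc diffusion on agar. A colony was grown in nutrient broth for 2.5 h and spread over dried plates. Sterile 6 mm paper discs carried 1 mmol of compound. Plates were held at 37 °C and read at 48 h for inhibition-zone diameter. Controls were ampicillin (standard) and a DMSO-only disc.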

[2] = molecular target: T1, Ribonuclease pancreatic (Bos taurus) (UniProt P61823); assay: Inhibition of bovine pancreatic RNase A assessed as degradation of 18s rRNA after 1 hr by agarose gel based assay
T1 sequence (whole entry): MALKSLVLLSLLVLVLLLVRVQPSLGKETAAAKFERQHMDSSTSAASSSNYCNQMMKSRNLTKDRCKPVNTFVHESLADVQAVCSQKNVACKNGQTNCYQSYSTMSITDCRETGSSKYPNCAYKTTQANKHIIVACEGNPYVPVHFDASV
In short: (§1)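 Qualitative agarose-gel assay. RNase A was preincubated with compounds for 1 h at 37 °C. RNA substrate was then added and digested for 15 minutes. Samples were mixed with 40% sucrose and 0.25% bromophenol blue in 1× TAE and run on a 1.1% agarose gel. Degradation of 28S and 18S rRNA bands was scored.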

[3] = molecular target: T1, Ribonuclease pancreatic (Bos taurus); assay: Inhibition of bovine pancreatic RNase A assessed as degradation of 28s rRNA after 1 hr by agarose gel based assay; in short: as §1

| SMILES | Activity [1] | Inhibition (qualitative, active/not active) [2] | inhibition [3] | diameter of the inhibition zone (DIZ) [1] [mm] |
| --- | --- | --- | --- | --- |
| COc1ccc([C@@H]2[C@H](CCN=[N+]=[N-])C(=O)N2c2ccccc2)cc1 | inactive |  |  |  |
| COc1ccc([C@@H]2[C@H](CCO)C(=O)N2c2ccccc2)cc1 | inactive |  |  |  |
| O=C1[C@@H](CCO)[C@@H](c2ccccc2)N1c1ccccc1 | inactive |  |  |  |
| Oc1cc(O)c2c(c1)O[C@H](c1ccc(O)c(O)c1)[C@@H](O)C2 |  | inactive |  |  |
| Oc1cc(O)c2c(c1)O[C@H](c1ccc(O)c(O)c1)[C@H](O)C2 |  | inactive |  |  |
| [N-]=[N+]=NCC[C@@H]1C(=O)N(c2ccccc2)[C@@H]1c1ccccc1 | inactive |  |  |  |
| O=C1[C@@H](CCn2cc(CO[C@H]3Cc4c(O)cc(O)cc4O[C@@H]3c3ccc(O)c(O)c3)nn2)[C@@H](c2ccccc2)N1c1ccccc1 (mixture of isomers) |  | Active | inactive | 9 |
| O=C1[C@@H](CCn2cc(CO[C@@H]3Cc4c(O)cc(O)cc4O[C@@H]3c3ccc(O)c(O)c3)nn2)[C@@H](c2ccccc2)N1c1ccccc1 (mixture of isomers) |  | Active | inactive | 9 |
| COc1ccc([C@@H]2[C@H](CCn3cc(CO[C@H]4Cc5c(O)cc(O)cc5O[C@@H]4c4ccc(O)c(O)c4)nn3)C(=O)N2c2ccccc2)cc1 (mixture of isomers) |  | Active | inactive | 6 |
| COc1ccc([C@@H]2[C@H](CCn3cc(CO[C@@H]4Cc5c(O)cc(O)cc5O[C@@H]4c4ccc(O)c(O)c4)nn3)C(=O)N2c2ccccc2)cc1 (mixture of isomers) |  | Active | inactive | 6 |
